Assay results: ChEMBL document CHEMBL1155759, “New spirostanol steroids and steroidal saponins from roots and rhizomes of Dracaena angustifolia and their antiproliferative activity” (J Nat Prod, 2001)
Structures can show the parent of a compound that is named as a salt.

Tests used:
Format in all cases: functional, cell-based
[1] = Antiproliferative activity against mouse B16-BL6 cells assessed as cell viability after 72 hrs by MTT assay; conditions: B16-BL6, 72 h
Method in brief: (§1)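 MTT viability assay. HT-1080 and B-16 BL6 were kept in Eagle's MEM, colon 26-L5 in RPMI, all with 10% FCS, 0.1% NaHCO3 and 2 mM glutamine. 2500 cells/well were attached for 24 h at 37 °C, 5% CO2, then exposed 72 h to graded concentrations (DMSO stock, final DMSO <0.1%). MTT was added for 2 h, formazan read at 540 nm, and IC50 taken from means of four wells.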

[2] = Antiproliferative activity against mouse Colon 26-L5 cells assessed as cell viability after 72 hrs by MTT assay
[3] = test system: HT-1080; assay: Antiproliferative activity against human HT1080 cells assessed as cell viability after 72 hrs by MTT assay; conditions: HT-1080, 72 h; method in brief: as §1

Structure (SMILES) | IC50 [1] | IC50 [2] | IC50 [3]
C=C1CO[C@@]2(O[C@H]3C[C@H]4[C@@H]5CC=C6C[C@@H](O)C[C@@H](O[C@@H]7OC[C@H](O)[C@H](O[C@@H]8OC[C@@H](OC(C)=O)[C@H](O)[C@H]8O)[C@H]7O[C@@H]7O[C@@H](C)[C@H](OC(C)=O)[C@@H](OC(C)=O)[C@H]7OC(C)=O)[C@]6(C)[C@H]5CC[C@]4(C)[C@H]3[C@@H]2C)[C@@H](O)[C@H]1O[C@@H]1O[C@H](C)[C@H](O)[C@H](O)[C@H]1O [NAMONIN B] | 11.8 µM | 27.7 µM | 0.3 µM
CC1CC[C@@]2(OC1)O[C@H]1C[C@@]3(O)[C@@H]4CC=C5C[C@@H](O)C[C@@H](O)[C@]5(C)[C@H]4CC[C@]3(C)[C@H]1[C@@H]2C (single isomer, unassigned) [NAMOGENIN B] | > 100 µM | > 100 µM | > 100 µM
CC1CC[C@@]2(OC1)O[C@H]1C[C@@]3(O)[C@@H]4CC=C5C[C@@H](O)C[C@@H](O)[C@]5(C)[C@H]4CC[C@]3(C)[C@@]1(O)[C@@H]2C (mixture of isomers) [(25R,S)-NAMOGENIN A] | > 100 µM | > 100 µM | > 100 µM
C=C1CO[C@@]2(O[C@H]3C[C@H]4[C@@H]5CC=C6C[C@@H](O)C[C@@H](O[C@@H]7OC[C@H](O)[C@H](O)[C@H]7O[C@@H]7O[C@@H](C)[C@H](OC(C)=O)[C@@H](O)[C@H]7O)[C@]6(C)[C@H]5CC[C@]4(C)[C@H]3[C@@H]2C)[C@@H](O)[C@H]1O[C@@H]1O[C@H](C)[C@H](O)[C@H](O)[C@H]1O [NAMONIN D] | 42.4 µM | 97.4 µM | 21.6 µM
C=C1CC[C@@]2(OC1)O[C@H]1C[C@H]3[C@@H]4CC=C5C[C@@H](O)C[C@@H](O[C@@H]6OC[C@H](O)[C@H](O)[C@H]6O)[C@]5(C)[C@H]4CC[C@]3(C)[C@H]1[C@@H]2C | 47.9 µM | 77.2 µM | 40 µM
C=C(CCC1=C(C)[C@H]2[C@H](C[C@H]3[C@@H]4CC=C5C[C@@H](O)C[C@@H](O[C@@H]6OC[C@H](O)[C@H](O)[C@H]6O[C@@H]6O[C@@H](C)[C@H](O)[C@@H](O)[C@H]6O)[C@]5(C)[C@H]4CC[C@@]32C)O1)CO[C@@H]1O[C@H](CO)[C@@H](O)[C@H](O)[C@H]1O | > 100 µM | > 100 µM | > 100 µM
C=C1CO[C@@]2(O[C@H]3C[C@H]4[C@@H]5CC=C6C[C@@H](O)C[C@@H](O[C@@H]7OC[C@H](O)[C@H](O[C@@H]8OC[C@@H](O)[C@H](OC(C)=O)[C@H]8O)[C@H]7O[C@@H]7O[C@@H](C)[C@H](OC(C)=O)[C@@H](OC(C)=O)[C@H]7OC(C)=O)[C@]6(C)[C@H]5CC[C@]4(C)[C@H]3[C@@H]2C)[C@@H](O)[C@H]1O[C@@H]1O[C@H](C)[C@H](O)[C@H](O)[C@H]1O [NAMONIN A] | 9.7 µM | 26.6 µM | 0.2 µM
COc1cccc2c1C(=O)c1c(O)c3c(c(O)c1C2=O)C[C@@](O)(C(=O)CO)C[C@@H]3O[C@H]1C[C@H](N)[C@H](O)[C@H](C)O1 [DOXORUBICIN HYDROCHLORIDE] | 0.2 µM | – | 0.2 µM
C=C1CO[C@@]2(O[C@H]3C[C@H]4[C@@H]5CC=C6C[C@@H](O)C[C@@H](O[C@@H]7OC[C@H](O)[C@H](O[C@@H]8OC[C@@H](O)[C@H](O)[C@H]8O)[C@H]7O[C@@H]7O[C@@H](C)[C@H](OC(C)=O)[C@@H](OC(C)=O)[C@H]7OC(C)=O)[C@]6(C)[C@H]5CC[C@]4(C)[C@H]3[C@@H]2C)[C@@H](O)[C@H]1O[C@@H]1O[C@H](C)[C@H](O)[C@H](O)[C@H]1O | 11.9 µM | 22.1 µM | 0.6 µM
C=C1CO[C@@]2(O[C@H]3C[C@H]4[C@@H]5CC=C6C[C@@H](O)C[C@@H](O[C@@H]7OC[C@H](O)[C@H](O)[C@H]7O[C@@H]7O[C@@H](C)[C@H](O)[C@@H](O)[C@H]7O)[C@]6(C)[C@H]5CC[C@]4(C)[C@H]3[C@@H]2C)[C@@H](O)[C@H]1O | 4.2 µM | 5.3 µM | 56.5 µM
C=C1CC[C@@]2(OC1)O[C@H]1C[C@@]3(O)[C@@H]4CC=C5C[C@@H](O)C[C@@H](O)[C@]5(C)[C@H]4CC[C@]3(C)[C@@]1(O)[C@@H]2C [NAMOGENIN C] | > 100 µM | > 100 µM | > 100 µM
CC(=O)O[C@H]1CO[C@@H](O[C@@H]2C[C@H](O)CC3=CC[C@H]4[C@@H]5C[C@@H]6OC(CC[C@@H](C)CO[C@@H]7O[C@H](CO)[C@@H](O)[C@H](O)[C@H]7O)=C(C)[C@@H]6[C@@]5(C)CC[C@@H]4[C@]32C)[C@H](O[C@@H]2O[C@@H](C)[C@H](O)[C@@H](O)[C@H]2O)[C@H]1O[C@@H]1OC[C@@H](O)[C@H](O)[C@H]1O [NAMONIN E] | > 100 µM | > 100 µM | 21.8 µM
C=C1CO[C@@]2(O[C@H]3C[C@H]4[C@@H]5CC=C6C[C@@H](O)C[C@@H](O[C@@H]7OC[C@H](O)[C@H](O)[C@H]7O[C@@H]7O[C@@H](C)[C@H](O)[C@@H](O)[C@H]7O)[C@]6(C)[C@H]5CC[C@]4(C)[C@H]3[C@@H]2C)[C@@H](O)[C@H]1O[C@@H]1O[C@H](C)[C@H](O)[C@H](O)[C@H]1O [NAMONIN C] | > 100 µM | > 100 µM | 27.7 µM
C=C1CO[C@@]2(O[C@H]3C[C@H]4[C@@H]5CC=C6C[C@@H](O)C[C@@H](O[C@@H]7OC[C@H](O)[C@H](O[C@@H]8OC[C@@H](O)[C@H](O)[C@H]8O)[C@H]7O[C@@H]7O[C@@H](C)[C@H](OC(C)=O)[C@@H](OC(C)=O)[C@H]7OC(C)=O)[C@]6(C)[C@H]5CC[C@]4(C)[C@H]3[C@@H]2C)[C@@H](O)[C@H]1O | 28.4 µM | 76.6 µM | 11.1 µM
C=C1CO[C@@]2(O[C@H]3C[C@H]4[C@@H]5CC=C6C[C@@H](O)C[C@@H](O[C@@H]7OC[C@H](O)[C@H](O)[C@H]7O[C@@H]7O[C@@H](C)[C@H](OC(C)=O)[C@@H](OC(C)=O)[C@H]7OC(C)=O)[C@]6(C)[C@H]5CC[C@]4(C)[C@H]3[C@@H]2C)[C@@H](O)[C@H]1O[C@@H]1O[C@H](C)[C@H](O)[C@H](O)[C@H]1O | 20.9 µM | 30.2 µM | 3.8 µM
O=c1[nH]cc(F)c(=O)[nH]1 [FLUOROURACIL] | 0.6 µM | 0.5 µM | 1.5 µM
C=C1CC[C@@]2(OC1)O[C@H]1C[C@H]3[C@@H]4CC=C5C[C@@H](O)C[C@@H](O[C@@H]6OC[C@H](O)[C@H](O)[C@H]6O[C@@H]6O[C@@H](C)[C@H](O)[C@@H](O)[C@H]6O)[C@]5(C)[C@H]4CC[C@]3(C)[C@H]1[C@@H]2C | 41.2 µM | 95.3 µM | 42.1 µM
